# Results as given in ChEMBL document CHEMBL1932954, “An expedient synthesis of honokiol and its analogues as potential neuropreventive agents” (Bioorg Med Chem Lett, 2012).
# Active and inactive are the calls of the source. The calls are words filed in the database; no cut-off is given here.
# What was measured:
# [1] = Cytotoxicity against human SH-SY5Y cells assessed as cell viability at 300 uM by MTT assay; assay type: cell-based; conditions: read-out: Activity
# Summary of the method: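 SH-SY5Y human neuroblastoma cells were exposed to cumene hydroperoxide (CHP) or tert-butyl hydroperoxide (TBHP) at 300 µM for 3 h. Viability was read by MTT assay and expressed relative to untreated control cultures set as 100%. Values are mean ± SEM, n = 3, compared by ANOVA.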
# SH-SY5Y [2] = test: Neuroprotective activity in MPP+-stimulated human SH-SY5Y cells assessed as cell survival at 30 uM measured 24 hrs after MPP+-challenge by MTT assay; assay type: functional; conditions: read-out: Survival
# Summary of the method: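 SH-SY5Y neuroblastoma cells were co-treated with MPP+ (1 mM) and test compound (10–30 µM) for 24 h, with no pretreatment. Viability was read by MTT assay and given as percent of control without MPP+. Values are mean ± SEM, n = 4, compared by ANOVA.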
# SH-SY5Y [3] = test: Neuroprotective activity in human SH-SY5Y cells assessed as inhibition of MPP+-induced cell death after 24 hrs by MTT assay; assay type: functional, cell-based
# Summary of the method: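 SH-SY5Y neuroblastoma cells co-treated with MPP+ (1 mM) and compound (10–30 µM) at the same time for 24 h. MTT read-out, given as percent viability versus control without MPP+. Mean ± SEM, n = 4; ANOVA.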
# SH-SY5Y [4] = test: Neuroprotective activity in human SH-SY5Y cells assessed as inhibition of CHP and TBHP-induced cell death at 10 uM incubated for 30 mins prior to challenge measured after 3 hrs by MTT assay; assay type: functional, cell-based
# Summary of the method: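 SH-SY5Y human neuroblastoma cells pretreated with compound at 10 µM for 30 min, then exposed to cumene hydroperoxide (CHP) or tert-butyl hydroperoxide (TBHP) at 300 µM for 3 h. Viability read by MTT and expressed relative to untreated control set as 100%. Mean ± SEM, n = 3; ANOVA.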
compound,measurement,setting,value
CC(C)(OO)c1ccccc1 [CUMENE HYDROPEROXIDE],viability at 300 µM,[1],64%
C#CCc1ccc(O)c(-c2ccc(O)c(CC=C)c2)c1,viability at 30 µM,SH-SY5Y [2],80%
same,inhibition,SH-SY5Y [3],Dose-dependent effect
same,inhibition,SH-SY5Y [4],Active
CC(C)(C)OO [TERT-BUTYL HYDROPEROXIDE],viability at 300 µM,[1],72%
C=CCc1ccc(O)c(-c2ccc(O)c(CC=C)c2)c1,inhibition,SH-SY5Y [3],Dose-dependent effect
same,inhibition,SH-SY5Y [4],Active
C=CCc1cc(-c2cccc(O)c2CC=C)ccc1O,viability at 30 µM,SH-SY5Y [2],79%
same,inhibition,SH-SY5Y [3],Dose-dependent effect
same,inhibition,SH-SY5Y [4],Active
C=CCc1cc(-c2cc(CCC)ccc2O)ccc1O,viability at 30 µM,SH-SY5Y [2],83%
same,inhibition,SH-SY5Y [3],Dose-dependent effect
same,inhibition,SH-SY5Y [4],Active
C=CCc1cc(-c2ccc(O)c(CC=C)c2)ccc1O,inhibition,SH-SY5Y [3],Dose-dependent effect
same,inhibition,SH-SY5Y [4],Active
C=CCc1ccc(O)c(-c2ccc(O)c(CCC)c2)c1,viability at 30 µM,SH-SY5Y [2],87%
same,inhibition,SH-SY5Y [3],Dose-dependent effect
same,inhibition,SH-SY5Y [4],Active
CCCc1ccc(O)c(-c2ccc(O)c(CCC)c2)c1,viability at 30 µM,SH-SY5Y [2],91%
same,inhibition,SH-SY5Y [3],Dose-dependent effect
same,inhibition,SH-SY5Y [4],Active
